Measurements as given in PMC6972567 (Journal of Clinical Pharmacology, 2019).

What was measured:
[1] = Plasma pharmacokinetics of the CYP probe substrates and metabolites; assay type: in vivo, human; conditions: for t1/2 / half-life: harmonic mean ± pseudo-SD; for AUC(0-inf): AUCinf; for AUC(0-t): AUCt
[2] = system: CYP2C19; assay type: in vivo, human; conditions: probe with upadacitinib 30 mg once daily relative to probe alone, all subjects
[3] = molecular target: T1, CYP1A2 (Homo sapiens, UniProt P05177); assay type: in vivo; conditions: probe with upadacitinib 30 mg once daily relative to probe alone, all subjects
T1 sequence (P05177 1-516): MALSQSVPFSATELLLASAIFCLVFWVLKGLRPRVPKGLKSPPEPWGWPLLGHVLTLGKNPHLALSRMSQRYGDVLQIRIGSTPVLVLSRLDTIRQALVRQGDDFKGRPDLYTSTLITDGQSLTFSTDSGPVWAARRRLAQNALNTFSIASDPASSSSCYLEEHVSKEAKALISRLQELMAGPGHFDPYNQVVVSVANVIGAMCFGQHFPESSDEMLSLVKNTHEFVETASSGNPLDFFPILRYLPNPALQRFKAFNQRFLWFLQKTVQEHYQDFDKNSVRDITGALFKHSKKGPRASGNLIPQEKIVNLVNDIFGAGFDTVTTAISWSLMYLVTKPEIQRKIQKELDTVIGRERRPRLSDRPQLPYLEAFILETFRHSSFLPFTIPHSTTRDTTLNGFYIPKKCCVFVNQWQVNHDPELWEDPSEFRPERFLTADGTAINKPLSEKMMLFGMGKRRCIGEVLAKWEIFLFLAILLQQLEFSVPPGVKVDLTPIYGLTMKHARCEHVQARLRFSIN
Procedure, shortened: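 Twenty subjects received single oral doses on two occasions: a caffeine 200 mg tablet with the other cocktail probes, after a 10-hour minimum fast and 4 hours before lunch. This was given first alone, then after a 5-day washout on day 12 of test compound 30 mg once daily (days 1‐15). Heparinised plasma was sampled predose through 24 h and at 36 h, with validated assay.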

[4] = system: CYP2D6; assay type: in vivo, human; conditions: probe with upadacitinib 30 mg once daily relative to probe alone, all subjects
[5] = system: CYP3A; assay type: in vivo, human
[6] = cited from earlier work
[7] = system: CYP3A; conditions: cited from earlier work
[8] = Safety assessments in the cocktail study; assay type: in vivo, human
[9] = Period 1, CYP probes alone, median (range)
[10] = Period 1, CYP probes alone, n = 20, mean ± SD
[11] = Period 2, CYP probes + upadacitinib 30 mg once daily
[12] = Period 2, CYP probes + upadacitinib 30 mg once daily, median (range)
[13] = Period 2, CYP probes + upadacitinib 30 mg once daily, n = 20, mean ± SD
[14] = human, plasma, oral, t1/2, Period 2, CYP probes + upadacitinib 30 mg once daily
[15] = human, plasma, oral, Period 1, CYP probes alone, n = 20, mean ± SD
[16] = human, plasma, oral, Period 2, CYP probes + upadacitinib 30 mg once daily, n = 20, mean ± SD
[17] = multiple doses of upadacitinib 30 mg once daily
[18] = probe with upadacitinib 30 mg once daily relative to probe alone, all subjects

| Compound | t1/2 ([1]; Period 1, CYP probes alone) [h] | Tmax [1, 9] | t1/2 [1, 11] [h] | Tmax [1, 12] | CL/F [1, 10] [L/h] | CL/F [1, 13] [L/h] | Tmax ([1]; human, plasma, oral) [h] | Cmax ([1]; human, plasma, po) [ng/mL] | AUC(0-inf) [1, 16] [ng·h/mL] | AUC(0-t) [1, 15] [ng·h/mL] | AUC(0-t) [1, 16] [ng·h/mL] | other results |
| --- | --- | --- | --- | --- | --- | --- | --- | --- | --- | --- | --- | --- |
| COc1ccc2nc([S+]([O-])Cc3ncc(CO)c(OC)c3C)[nH]c2c1 (centres unmarked) [5‐Hydroxy omeprazole, 5‐hydroxy‐omeprazole] | 1.36 ± 0.293 | 3.0 (2.0‐6.0) h | 1.37 ± 0.319 | 3.0 (2.0‐6.0) h |  |  |  |  |  |  |  | AUCinf [1, 10]: 1290 ± 364 ng·h/mL; AUCt [1, 10]: 1270 ± 359 ng·h/mL; Cmax ([1]; Period 1, CYP probes alone, single oral dose, plasma, healthy subjects n = 20, mean ± SD): 435 ± 155 ng/mL; AUCinf [1, 13]: 1180 ± 302 ng·h/mL; AUCt [1, 13]: 1160 ± 292 ng·h/mL; Cmax ([1]; Period 2, CYP probes + upadacitinib 30 mg once daily, plasma, n = 20, mean ± SD): 389 ± 116 ng/mL; AUCinf Central Value Ratio (90%CI) [2]: 0.92 (0.86‐0.99); AUCt Central Value Ratio (90%CI) [2]: 0.92 (0.85‐0.99) |
| Cn1c(=O)c2c(ncn2C)n(C)c1=O [Caffeine, caffeine] |  |  |  | 2.0 (1.0‐4.0) h | 6.53 ± 2.99 | 5.31 ± 2.26 | 2 | 4190 ± 826 |  |  |  | half-life ([1]; human, plasma, oral, t1/2, Period 1, CYP probes alone): 271 ± 90 min; half-life [1, 14]: 317 ± 90 min; AUCinf Central Value Ratio (90%CI) [3]: 1.22 (1.15‐1.29); AUCt Central Value Ratio (90%CI) [3]: 1.21 (1.15‐1.28); Cmax Central Value Ratio (90%CI) [3]: 1.13 (1.05‐1.22) |
| COc1ccc2c(c1)[C@]13CCCC[C@@H]1[C@H](C2)N(C)CC3 [Dextromethorphan, dextromethorphan] | 6.82 ± 4.68 |  | 7.26 ± 5.08 | 3.5 (2.0‐6.0) h | 4120 ± 5580 | 3390 ± 4560 | 3.5 | 7.77 ± 10.1 | 328 ± 552 | 250 ± 397 | 225 ± 347 | AUC(0-inf) [1, 15]: 403 ± 706 ng·h/mL; AUCinf Central Value Ratio (90%CI) [4]: 1.07 (0.95‐1.22); AUCt Central Value Ratio (90%CI) [4]: 1.10 (0.97‐1.25); Cmax Central Value Ratio (90%CI) [4]: 1.09 (0.98‐1.21) |
| Cc1ncc2n1-c1ccc(Cl)cc1C(c1ccccc1F)=NC2 [Midazolam, midazolam] | 4.65 ± 2.51 | 0.5 (0.5‐1.0) h | 4.08 ± 2.33 |  | 68.1 ± 29.2 | 90.2 ± 32.7 |  | 32.6 ± 14.1 | 64.6 ± 30.9 | 87.5 ± 44.5 | 63.2 ± 29.6 | decrease in AUCinf [5, 17]: 26%; decrease in Cmax [5, 17]: 26%; AUCinf Central Value Ratio (90%CI) [5, 18]: 0.74 (0.68‐0.80); AUCt Central Value Ratio (90%CI) [5, 18]: 0.74 (0.68‐0.80); Cmax Central Value Ratio (90%CI) [5, 18]: 0.74 (0.68‐0.80); decrease in exposure ([5]; upadacitinib 30 mg once daily): 26% |
| COc1ccc2[nH]c([S+]([O-])Cc3ncc(C)c(OC)c3C)nc2c1 (centres unmarked) [Omeprazole, omeprazole] |  |  |  | 3.0 (2.0‐6.0) h | 26.5 ± 20.5 | 34.9 ± 24.7 | 3 |  | 2080 ± 1860 | 2520 ± 2750 | 2000 ± 1820 | AUC(0-inf) [1, 15]: 2890 ± 2870 ng·h/mL; half-life [1, 14]: 68.4 ± 23.2 min; AUCinf Central Value Ratio (90%CI) [2]: 0.82 (0.72‐0.94); AUCt Central Value Ratio (90%CI) [2]: 0.87 (0.77‐0.99); Cmax Central Value Ratio (90%CI) [2]: 0.87 (0.72‐1.05) |
| CC(=O)C[C@@H](c1ccccc1)c1c(O)c2ccccc2oc1=O [S‐warfarin] |  | 2.0 (0.5‐4.0) h |  | 2.0 (0.5‐3.0) h |  |  |  |  |  |  |  | concentrations at the start of period 2 ([1]; carryover after 5-day washout): < 5 % of S‐warfarin Cmax |
| CC[C@@H]1CN(C(=O)NCC(F)(F)F)C[C@@H]1c1cnc2cnc3[nH]ccc3n12 [Upadacitinib] |  |  |  |  |  |  |  |  |  |  |  | administered dose recovered as unchanged upadacitinib in feces and urine [6]: more than 60%; metabolizing enzymes [6]: metabolized by cytochrome P450 (CYP) 3A and, to a lesser extent, by CYP2D6; accumulation in plasma ([6]; multiple once-daily dosing of the extended-release formulation): no accumulation; sensitivity as CYP3A substrate ([7]; concluded from ketoconazole and rifampin interaction): not a sensitive substrate for CYP3A; increase in upadacitinib AUC ([7]; with ketoconazole, a strong CYP3A inhibitor): 75%; tolerability ([8]; CYP probe substrates alone or after multiple doses of upadacitinib 30 mg once daily, healthy subjects): well tolerated; adverse event assessed as possibly related to upadacitinib ([8]; one subject): mild oropharyngeal pain; effect of upadacitinib on CYP3A activity / probe exposure in vivo (in words) ([5]; upadacitinib 30 mg once daily, midazolam probe): limited effect |
